Screens: PubChem, several laboratories
AI-2 QS modul: modulates the Vibrio harveyi AI-2 quorum sensing system | 300,000 compounds, 0.4% hits | Vibrio harveyi JMH597 AI-2 luminescence/OD600 ratio, 9 h; stronger effect = lower value; strain lacks LuxN and CqsS sensors; 0 = neutral-control median | activity change, % at 7.5 µM; in the data active means activity change below about -75%, passing the limit was not always enough; inconclusive means no clear call, values can overlap the other calls;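 further: luminescence divided by OD600 gain over 9 h not by final OD600 alone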
UBC13 inh: inhibitors of human UBC13 polyubiquitin chain formation; P61088; TR-FRET; inhibition, % at 20 µM; 330,000 compounds, 0.47% hits; in the data active means inhibition above about 45%, passing the limit was not always enough; inconclusive means no clear call, values can overlap the other calls
Target sequence (P61088 whole entry, looked up): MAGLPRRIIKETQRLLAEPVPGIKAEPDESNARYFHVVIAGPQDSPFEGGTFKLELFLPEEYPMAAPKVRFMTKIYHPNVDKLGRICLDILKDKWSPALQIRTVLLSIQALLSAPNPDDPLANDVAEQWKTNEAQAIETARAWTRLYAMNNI
T cruzi inh: blocks replication of Trypanosoma cruzi; inhibition, % (test concentration not listed); AID 1885; T. cruzi beta-gal in NIH3T3, luminescence, 90 h; 300,000 compounds, 1.4% hits;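 active means mean inhibition across valid replicates above about 55%, limit read from the data; inconclusive means mean below that limit but half or more replicates reach it; inactive means mean below it, under half of replicates reach it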;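 further: signal also drops with host cell toxicity which is not excluded here; 0% = plate median of DMSO wells and 100% = zero luminescence signal; higher percent means less beta-gal luminescence so fewer parasites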
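assay system = mouse NIH/3T3 fibroblasts infected with β-gal-expressing T. cruzi Tulahuen C4 | input = 5,000 NIH/3T3 host cells per well | buffer or medium = DMEM plus 2% FBS | timing = 3 h host attachment, then at least 90 h co-culture | measured by = GalScreen luminescence, 60 min | evaluation = luminescence reflecting intracellular parasite burden, expressed as percent inhibition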
PP1 inh: blocks human PP1-alpha phosphatase, a PP5 counter-screen; P62136; purified PP1alpha, OMFP fluorescence; inhibition, % at 6.7 µM; 320,000 compounds, 0.9% hits; AID 2235;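 active means inhibition above the mean inhibition of all tested compounds plus 3 SD, computed separately for each screening campaign, cut at about 15% in these data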
Target sequence (P62136 whole entry, looked up): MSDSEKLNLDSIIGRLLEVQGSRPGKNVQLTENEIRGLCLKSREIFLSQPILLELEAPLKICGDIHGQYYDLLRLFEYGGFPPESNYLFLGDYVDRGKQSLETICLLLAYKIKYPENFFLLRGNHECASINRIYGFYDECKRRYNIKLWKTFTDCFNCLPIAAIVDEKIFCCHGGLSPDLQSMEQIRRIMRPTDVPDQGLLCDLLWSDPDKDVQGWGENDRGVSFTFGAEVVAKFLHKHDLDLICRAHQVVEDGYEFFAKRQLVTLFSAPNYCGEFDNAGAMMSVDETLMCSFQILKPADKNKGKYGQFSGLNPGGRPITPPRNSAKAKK
pCIP destab: p/CIP protein destabilization. Q05BA5. F442A p/CIP-EGFP cells, EGFP fluorescence, 16 h. decrease of EGFP signal, % at 10 µM. 290,000 compounds, 0.01% hits;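 active means EGFP signal decrease of at least 30% at 10 µM or well 3 SD below plate mean, unless failing retest; inactive means the rest, including hits failing retest or dose response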
JMH597 growth rt: retest Vibrio harveyi JMH597 growth inhibition. shares compounds with AI-2 QS modul. OD600 absorbance, 9 h; lacks LuxN and CqsS sensors. growth inhibition, % at 7.5 µM. 750 compounds, 1% hits. AID 2726;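 active means every replicate shows growth inhibition above 50%; inconclusive means at least half, but not all, replicates pass that cutoff; inactive means fewer than half of replicates pass it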
BB721 const-QS lum: retest counter-screen: luminescence loss in constitutive-on quorum sensing strain BB721; shares compounds with AI-2 QS modul; inhibition, % at 7.5 µM; Vibrio harveyi BB721 luminescence, 9 h; 750 compounds, 95% hits; AID 2727;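 active means inhibition above about 80% in every replicate, not just on average, limit read from the data; inconclusive means at least half of replicates past the limit, but not all; inactive means fewer than half of replicates past the limit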
BB721 growth: retest: blocks Vibrio harveyi BB721 growth; shares compounds with AI-2 QS modul; growth inhibition, % at 7.5 µM; 750 compounds, 3% hits; OD600 absorbance, 9 h;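 active means every replicate shows growth inhibition above 50%; inconclusive means at least half but not all replicates above 50% inhibition; inactive means under half of replicates above 50% inhibition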
JMH597 AI-2 mod: Vibrio harveyi AI-2 signaling luminescence modulation – JMH597 strain, confirmation | shares compounds with AI-2 QS modul | Vibrio harveyi JMH597 AI-2 quorum sensing luminescence, 9 h; luxN and CqsS knockout, AI-2 only | inhibition, % at 7.5 µM | 750 compounds, 97% hits | AID 2736;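 active means every replicate shows more than 75% inhibition of signal versus neutral control wells; inconclusive means half to three quarters of replicates exceed 75% inhibition; inactive means fewer than half of replicates exceed 75% inhibition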
* marks the source's active call; other numbers are inactive results; u = inconclusive; x = not tested or not shown. Hits are enriched below; roughly 2.8% of the tested compounds scored in any of these assays.

SMILES	AI-2 QS modul	UBC13 inh	T cruzi inh	PP1 inh	pCIP destab	JMH597 growth rt	BB721 const-QS lum	BB721 growth	JMH597 AI-2 mod
Nc1c(S(=O)(=O)c2ccccc2)nnn1-c1ccccc1	-97*	-4	1	-3	-7	11	100*	-40	100*
O=C(NC(=Nc1nc2ccccc2o1)NC(=O)c1ccccc1)c1ccccc1	10	2	-2	3	2	x	x	x	x
CC(=O)c1cccc(NC(=O)CSC(=O)c2ccccc2)c1	-87*	9	5	-2	-2	11	95*	0	97*
CCC1(c2ccccc2)NC(=O)N(CC(=O)Nc2ccc3c(c2)OCO3)C1=O (stereo unspecified)	-93*	5	-2	-3	-6	28	96*	30	97*
c1ccc(CSc2nnc(-c3cccnc3)o2)cc1	-95*	6	-23	-7	-3	-12	99*	-24	99*
CC1(C)C([N+](=O)[O-])C(c2ccc(F)cc2)NC(c2ccc(F)cc2)C1[N+](=O)[O-] (stereo unspecified)	9	-7	9	-3	-12	x	x	x	x
COc1ccccc1/C=C/C(=O)N1CCc2cc(OC)c(OC)cc2C1C (stereo unspecified)	26	8	-1	-3	9	x	x	x	x
NS(=O)(=O)c1ccc(CNC(=O)c2cc(=O)[nH]c3ccccc23)cc1	x	8	-7	-1	-11	x	x	x	x
Cc1ccc(C2(C)NC(=O)N(CC(=O)Nc3ccc4c(c3)OCO4)C2=O)cc1 (stereo unspecified)	-95*	-1	6	-4	-1	11	97*	51	98*
Cc1ccc(CSc2nnc(-c3ccccn3)n2N)cc1	u	4	-9	-2	2	0	91*	-21	95*
O=C(CSc1nc2ccccc2c(=O)n1-c1ccccc1Cl)NCC1CCCO1 (stereo unspecified)	x	11	x	-5	x	x	x	x	x
Nc1c(Cl)cc(-c2csc(N3CCCC3c3nc4cc(Cl)c(N5CCCCC5)cc4n3CCOCCO)n2)cc1Cl (stereo unspecified)	23	-16	19	5	x	x	x	x	x
c1cncc(-c2nnc(SCc3nc4ccccc4[nH]3)o2)c1	15	7	-6	0	-7	x	x	x	x
CCCCOc1c(Br)cc(CNCCCN2CCOCC2)cc1OC	15	5	46	-2	3	x	x	x	x
CN(C)CCOc1ccc(C(C)(C)c2ccccc2)cc1	1	-5	30	-1	0	x	x	x	x
COc1ccccc1CNC(=O)COc1ccc(S(=O)(=O)N2CCCC2)cc1	u	7	2	-3	12	19	85*	8	93*
CC1CCN(C(=O)c2cc(-c3ccc4c(c3)OCO4)on2)CC1	-90*	4	-3	0	-12	-13	96*	-20	97*
Cc1ccc(N2CN(Cc3cccnc3)CNC2=S)cc1	17	-2	u	-1	-3	x	x	x	x
COc1cc(/C=C/c2ccc3cccc(O)c3n2)cc(OC)c1OC	21	-4	45	8	-18	x	x	x	x
Clc1nc(-c2ccccc2)ncc1Oc1ccccc1	-85*	-4	-1	-2	x	18	97*	22	98*
COc1c(S(=O)(=O)NCCCN2CCOCC2)ccc(Cl)c1Cl	-11	3	12	-6	0	x	x	x	x
CN(C)S(=O)(=O)c1ccc(NC(=O)C2COc3ccccc3O2)cc1 (stereo unspecified)	-89*	2	-13	-12	-13	12	96*	-3	98*
O=C(NNc1nc2cc3c(cc2s1)OCO3)c1ccccc1	-91*	5	-2	-3	-12	2	98*	20	98*
COC(=O)/C(=C1/Oc2cc(C)oc(=O)c2S1)C(F)(F)F	u	-1	47	-1	-2	40	91*	63*	93*
